Assay outcomes as filed in PubChem.
sEH act = soluble epoxide hydrolase (human) activation; purified human sEH enzymatic activity, activator screen; activation, % at 2 µM; 91,000 tested, 0.04% active; in the data active means activation above about 37%
Target sequence (P34913 whole entry, looked up): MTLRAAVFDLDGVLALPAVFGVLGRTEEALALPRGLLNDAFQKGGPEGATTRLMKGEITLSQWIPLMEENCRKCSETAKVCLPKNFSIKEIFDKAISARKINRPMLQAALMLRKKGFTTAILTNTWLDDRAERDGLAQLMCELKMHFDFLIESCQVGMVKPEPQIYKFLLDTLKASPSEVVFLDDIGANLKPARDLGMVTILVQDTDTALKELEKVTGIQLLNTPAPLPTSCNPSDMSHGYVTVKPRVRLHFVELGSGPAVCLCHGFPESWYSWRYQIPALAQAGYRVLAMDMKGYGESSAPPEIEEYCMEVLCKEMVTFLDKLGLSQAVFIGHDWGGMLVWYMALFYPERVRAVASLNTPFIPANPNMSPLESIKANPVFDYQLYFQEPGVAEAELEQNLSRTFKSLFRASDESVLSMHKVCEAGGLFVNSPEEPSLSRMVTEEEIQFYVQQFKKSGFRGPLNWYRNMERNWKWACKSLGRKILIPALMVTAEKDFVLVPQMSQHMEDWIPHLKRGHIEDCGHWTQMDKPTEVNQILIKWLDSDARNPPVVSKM
Measles CPE = protection of cells from measles virus; Measles virus-infected cells, CPE protection, absorbance; protection (pct of control), % at 4 µM; 140,000 tested, 1.5% active; AID 841; in the data active means protection mostly above about 24%, no sharp cut-off; inactive means mostly below about 26%
sdo1 growth = compounds rescuing growth of sdo1-depleted yeast, bone marrow failure model | S. cerevisiae sdo1-depleted JHY4D growth rescue, OD600 30 h; stronger effect = higher value; pdr5 snq2 efflux-pump mutant strain | z-score at 10 µM | 140,000 tested, 0.21% active;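 active means z-score above 3 at both the 24 hr and the 30 hr optical density reads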;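 further: z-score against mean and SD of all compound wells on the same plate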
sEH inhibitor = soluble epoxide hydrolase (human) inhibition. P34913. recombinant human sEH enzymatic activity assay. inhibition, % at 2 µM. 91,000 tested, 0.34% active. AID 707; in the data active means inhibition above about 80%
Yeast lifespan up = yeast lifespan extension | S. cerevisiae growth with nicotinamide, OD615; deaD strain in restrictive glucose medium | inhibition of the nicotinamide effect, % at 10 µM | 130,000 tested, 0.68% active | AID 775;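 active means inhibition above a set limit, placed 3 SD over the median of all compounds, cut at about 26% in these data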;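 further: 0% = nicotinamide-treated wells and 100% = cells grown without nicotinamide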
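Assay system: engineered S. cerevisiae DeaD replicative-lifespan strain, galactose-grown log-phase cells; medium: restrictive CSMM-D dextrose medium; also added: nicotinamide, 1.5 mM, co-present with compound; schedule: 48 h compound exposure at 30 °C, humidified; detection: absorbance at 615 nm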
Yeast growth inh = chemicals that inhibit yeast BB579 growth in restrictive medium (lifespan-shortening candidates); S. cerevisiae BB579 growth, OD615, 48 h; inhibition, % at 10 µM; 140,000 tested, 0.51% active;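 active means inhibition above a set limit, 3 SD over the mean compound inhibition, cut at about 44% in these data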
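System: DeaD yeast strain BB579; buffer or medium: CSMM-D dextrose restrictive medium; technique: OD at 615 nm; schedule: 4 h cell preincubation, 48 h compound exposure, 30 °C humidified; doses: single 10 µM dose; controls: amphotericin B 10 µg/mL, positive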
Active calls of the source: *; · = no result shown; [ ] = dose if it differs, or a comment. Compounds with a hit are over-represented: about 3% of the library has one in this group of screens.

SMILES	sEH act	Measles CPE	sdo1 growth	sEH inhibitor	Yeast lifespan up	Yeast growth inh
CSc1ncc(C(=O)O)n1-c1ccc(F)cc1	3	5	1	-5	-3	14
CCCCC(C)(O)C/C=C/[C@H]1[C@H](O)CC(=O)[C@@H]1CCCCCCC(=O)OC (stereo partly drawn)	·	48	0.2	·	32*	-39
COc1ccc(C(C)=O)cc1CSCCC#N	-6	15	-0.23	6	-16	10
Cc1cc(SCC(=O)c2ccc3c(c2)OCO3)nc2ccccc12	6	31*	-1.4	-4	-7	-3
O=[N+]([O-])c1ccc(N/N=C2/CCCCC2c2ccccn2)cc1 (stereo not drawn)	·	4	-1.9	·	-10	98*
O=C(NCCOc1ccccc1F)c1cc(F)c(F)cc1Cl	·	33*	0.49	·	0	-49
Cc1ccc(OCC(=O)Nc2ccc([N+](=O)[O-])cn2)cc1C	-5	·	·	8	·	·
O=C(Nc1ccccn1)c1c(O)c2cccc3c2n(c1=O)CCC3	15	16	0.55	-18	0	-18
O=C(Cc1ccc([N+](=O)[O-])cc1)Nc1cccc(C(F)(F)F)c1	·	73*	-0.29	·	-8	-7
Cc1ccc(-c2nnc(Sc3nc4ccccc4o3)c3ccccc23)cc1	11	9	-0.83[8.9 µM]	-9	-3	-18
CC(CN1CCOCC1)OC(=O)c1ccccc1Br (stereo not drawn)	·	56*	0.06	·	-3	-24
Cc1ccccc1C(=O)NNC1=NCCC1	-2	4	1.2	4	29*	-22
N#Cc1ccc(OCC(=O)NCCc2ccccn2)cc1	0	17	0.67	2	46*	-26
COc1ccc(CNC(=O)CSc2nnc(Cn3nnc4ccccc43)n2C)cc1	-5	14	2	7	-11	-2
N#C/C(=C\c1ccc(Cl)s1)C(=O)N1CCN(c2ccccc2)CC1	·	7	-1.5	·	0	0
CC(Oc1ccc(Cl)cc1Cl)C(=O)NNC(=O)C(=O)N1CCCCC1 (stereo not drawn)	·	10	0.25	·	-3	-14
CC(C)CNC(=O)CC(=O)N/N=C/c1cccs1	·	25*	0.2	·	-1	-40
CCn1c(=O)c2ccccc2n2c(SCC(=O)N3CCCc4ccccc43)nnc12	-5	7	-0.19[8.4 µM]	6	39*	-40
Cc1cc(N/C=C\c2nnnn2-c2ccc(F)cc2)no1	·	34*	0.03	·	-2	-34
CCC1(C)N(O)C(C)(C)C(c2ccc(F)cc2)=[N+]1[O-] (stereo not drawn)	0	11	0.15	0	·	-19
Cc1ccc(CNC(=O)c2ccc(Cl)cc2[N+](=O)[O-])cc1	-9	34	0.94	14	-7	-24
O=c1c2cccnc2[nH]c(=S)n1CCCN1CCN(c2ccc(F)cc2)CC1	16	16	1.2	-17	-18	-30
CCCCc1c(O)nc(SCC(=O)Nc2ccc3c(c2)CCC3)[nH]c1=O	·	49*	-0.41	·	11	-18
CCOc1ccc2nc(NCCNC(=O)Nc3ccccc3)c(C#N)cc2c1	-8	5	-0.01	8	104*	31
Nc1cccc2nc3ccccc3cc12	10	3	-0.42	-8	-5	59*
SMILES	sEH act	Measles CPE	sdo1 growth	sEH inhibitor	Yeast lifespan up	Yeast growth inh
O=C(NN=C1C2CC3CC(C2)CC1C3)c1cc(Cl)ccc1O	8	7	0.72	-8	-17	13
COc1ccc(NS(=O)(=O)c2ccc(OCC(=O)N3CCOCC3)cc2)cc1	4	5	-0.23	-4	1	-38
COC(=O)c1ccccc1NC(=O)C1CCCO1 (stereo not drawn)	·	12	0.05	·	-6	-51
COCCN(C(=S)Nc1ccc(OC)cc1)C1CCN(C(C)C)CC1	·	10	0.6	·	4	-34
Clc1ccc(-c2nnc3sc(Cc4cccs4)nn23)c(Cl)c1	·	68*	-0.94	·	-10	3
Cc1ccc2nc(/C(C#N)=C\c3ccc([N+](=O)[O-])o3)[nH]c2c1	2	1	-2.2	-2	-22	99*
C=CCN1C(=O)C(C)(C)N(C(C)=O)c2ccccc21	·	20*	0.09	·	28*	-31
O=c1c2c3c(sc2ncn1/N=C/c1ccc([N+](=O)[O-])o1)CCCC3	19	3	-2.4	-16	65*	25
COC(=O)/C=C1/SC(=NC(=O)c2ccccc2)NC1=O	·	9	0.11	·	28*	19
Cc1nn(-c2ccc(F)cc2)c2sc(C(=O)O)cc12	-8	28	0.73	8	-9	43*
CCOc1ccc(C(=O)c2cc([N+](=O)[O-])ccc2Cl)cc1	14	10	-1.3	-13	9	8
O=C(Nc1ccc2c(c1)OCO2)c1ccc(Cl)s1	-25	54*	-1.1	27	-19	-58
O=c1[nH]c(=O)n(CCO)c2nnn(Cc3ccccc3)c12	2	30*	2	-2	-3	-15
COc1ccc(CCN2C(=O)C(O)=C(C(=O)c3ccco3)C2c2cccs2)cc1OC (stereo not drawn)	11	18	1.7	-13	83*	-33
Cc1sc(NC(=O)c2ccco2)c(C(c2cccnc2)N2CCN(c3ccc(F)cc3)CC2)c1C (stereo not drawn)	·	2	-2.7	·	0	-3
COc1ccc(C(=O)n2nnc3ccccc32)cc1OC	·	6	0.04	·	23	-57
O=C(NCCC1=CCCCC1)c1ccc(F)c(S(=O)(=O)N2CCOCC2)c1	-97	10	-0.97	97*	1	-15
COc1cc(/C=C/C(=O)N2CCCC2)cc(OC)c1OC	·	4	-0.51	·	-3	-14
COc1ccc(NS(=O)(=O)c2ccc(C)c(NC(=O)c3ccc(C)c(S(=O)(=O)N4CCOCC4)c3)c2)cc1	·	20	0.91	·	0	-25
O/N=C/c1cc(Cl)ccc1OCc1cccc2ccccc12	7	5	-1.1	-6	-9	76*
CCc1cc2c(cc(C(=O)O)n2C)s1	-9	3	0.22	9	-6	58*
O=C(COC(=O)c1cc(S(=O)(=O)N2CCOCC2)cs1)c1ccccc1	-10	51*	0.9	8	-15	-21
CCCCCCCCCSc1n[nH]c(N)n1	-4	60*	-1.3	7	-25	-11
CCOc1ccccc1N(C(=O)Cn1nnnc1-c1ccc(C)o1)C(CC)C(=O)NC(C)(C)C (stereo not drawn)	7	39*	-0.02	-7	-1	-32
CCOc1cc(C(=S)N2CCCCC2)ccc1OCC(=O)NCc1ccccc1	-1	5	-1.8	2	-2	23
C=CCNc1cc(C)oc(=O)c1C(=O)CCC	4	3	0.75	-8	-7	-11
CCOC(=O)N1CCC(Nc2c(NCCN3CCN(c4ccccc4F)CC3)c(=O)c2=O)CC1	10	14	0.41	-12	-6	7
